# The sample as a whole holds a higher share of hits than the screen did.
# Fibroblast inh = blocks proliferation of human lung fibroblasts; viability, % at 10 µM; actives 1.1% (n = 85,000); LL 47 human lung fibroblast viability, ATP luminescence; hits give low values;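 active means viability at or below 50% in the single dose screen; inactive means viability above 50%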;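 further: compound exposure lasted 72 h before the ATP readout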
#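 Material: human LL 47 lung fibroblast cells; quantity: 1,150 cells/well; medium: IMEM plus 15% FBS; doses: 0.1% DMSO in all compound wells; timing: overnight attachment after seeding, then 72 h compound exposure at 37 °C; detection: CellTiter-Glo luminescence; measure: % viability of median cell-only signal; controls: cell-only wells, no compound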
# HUVEC inhibit = human endothelial cell proliferation inhibition; viability, % at 10 µM (by protocol); AID 648; HUVEC proliferation, CellTiter-Glo luminescence, 72 h; hits give low values; actives 1.1% (n = 86,000);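 active means viability at or below 30%; inactive means viability above 30%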
# PTEN del growth = suppresses growth of cells with PTEN deletion; HCT116 PTEN-null viability, CellTiter-Glo, 60 h; hits give low values; actives 1.2% (n = 140,000); viability, % at 10 µM;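 active means viability at or below a set limit, 4 SD under the median of all tested compounds, cut at about 3.7% in these data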;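 further: PTEN knockout HCT116 line with beta catenin targeted HCT116 as companion control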
# H69AR growth 86K = growth inhibitors of human H69AR lung tumor cells. viability, % at 10 µM. actives 6% (n = 85,000). H69AR lung tumor viability, ATP luminescence, 72 h; hits give low values;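 active means viability at or below 40%; inactive means viability above 40%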;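 further: multidrug resistant small cell line overexpressing MRP-1 efflux transporter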
# HCT116 bCat-KO = beta-catenin-lacking colon tumor cell growth suppression. actives 1.5% (n = 140,000). HCT116 beta-catenin knockout viability, CellTiter-Glo, 60 h; hits give low values. viability, % at 10 µM;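 active means viability at or under a set limit, the compound median less 4 SD, cut at about 6% in these data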
# Hits are given with their value; 0 = inactive; - = no result shown.
SMILES,Fibroblast inh,HUVEC inhibit,PTEN del growth,H69AR growth 86K,HCT116 bCat-KO
CCC(=O)Nc1cccc(C(=O)/C=C/c2ccccc2)c1,-,-,1.4,-,1.6
Cc1ccc(S(=O)(=O)/N=C(\Nc2cc(C)on2)c2ccc(Cl)cc2)cc1,-,-,0,-,0
c1ccc(CN2CCN(c3nc(-c4ccccn4)nc4ccccc34)CC2)cc1,44.5,13.7,0,3.2,0
Cn1nnnc1Sc1ncnc2scc(-c3ccc(F)cc3)c12,-,-,3.7,-,5.5
CCOc1ccc(NCc2nnc(SCC(=O)Nc3cc(C)on3)n2-c2ccccc2OC)cc1,0,0,0,12,0
CCN(CC)S(=O)(=O)c1cnccc1N1CCN(c2cccc(Cl)c2)CC1,-,-,0,-,0
O=c1c2cccnc2[nH]c(=S)n1CCC1=CCCCC1,0,0,0,38,0
Cc1ccc(NC(=O)COc2ccccc2CNC(C)(C)CC(C)(C)C)cc1,34.6,0,1.8,1.6,1.4
Cc1cccc(C)c1NC(=O)CSc1nc(-c2ccco2)cc(C(F)(F)F)n1,0,0,0,30,0
COc1ccc2c(c1)C(=O)[C@@H](O)[C@H](c1ccc(OC)c(Br)c1)O2,-,-,0,-,0
O=C(Nc1ccccc1Cl)ON=C1c2ccccc2-c2ccccc21,-,-,0,-,0
COc1ccc(S(=O)(=O)N2CCCCCC2)cc1N(C)S(=O)(=O)c1ccc(C)cc1,-,-,0,-,0
O=C(NC(NC(=S)Nc1c(Cl)cc(Cl)cc1Cl)C(Cl)(Cl)Cl)OCc1ccccc1 (stereo unspecified),-,-,0,-,5.9
CCOC(=O)c1ccc(NC(=S)N(CCCN2CCCC(C)C2)Cc2ccco2)cc1 (stereo unspecified),-,-,0,-,0
CCc1nnc(NC(=O)CSc2nccn2-c2cc(C)cc(C)c2)s1,0,0,0,22.1,0
CC1C(c2ccccc2)N(C)C(c2ccccc2)C(C)C1(O)C#Cc1ccccc1 (stereo unspecified),-,-,0,-,0
N=c1c2c(-c3ccccc3)c(-c3ccccc3)oc2ncn1CCN1CCOCC1,0,0,0,0,0
Cc1ccc(S(=O)(=O)Cn2nnnc2C(C(C)C)N2CCN(c3nc4ccccc4s3)CC2)cc1 (stereo unspecified),0,0,0,26.7,0
CC(=O)N1CCc2cc(S(=O)(=O)N3c4ccccc4CC3C)ccc21 (stereo unspecified),0,0,0,20,0
COc1ccc(/C=C2\CCc3ccccc3C2=O)cc1OC,-,-,0,-,0
COc1ccc(-c2cc(C(=O)Nc3c(Cl)cc(Cl)cc3Cl)c3ccccc3n2)cc1OC,-,-,1.8,-,2.1
CCOc1ccc(-c2nnc(Nc3ccc(OC)c(C(=O)N4CCCCC4)c3)c3ccccc23)cc1,-,-,0,-,0
O=C(NCc1ccccc1)Nc1cccn(Cc2cccc(F)c2)c1=O,-,-,0,-,0
CNC(=O)NC(=O)COC(=O)c1ccc(-n2c(C)ccc2C)cc1,-,-,0,-,0
Cc1ccc(CSc2nc3ccccc3c(=O)n2CCCC(=O)NCc2ccco2)cc1,0,0,0,29,0
SMILES,Fibroblast inh,HUVEC inhibit,PTEN del growth,H69AR growth 86K,HCT116 bCat-KO
COc1ccc(CCNC(=O)C2CCCN(Cc3nc(-c4ccccc4C)oc3C)C2)cc1OC (stereo unspecified),0,0,0,0,0
COc1ccccc1Nc1nc(-c2sc(NC(=O)c3ccco3)nc2C)cs1,-,-,0,-,0
Cc1ccccc1CS(=O)(=O)c1nnc([C@H](CC(C)C)NC(=O)OC(C)(C)C)o1,3.9,0,0,0,0
O=[N+]([O-])c1cccnc1N1CCC(c2cc(-c3cccc(C(F)(F)F)c3)n[nH]2)CC1,0,3.7,0,34.0,0
CCOC(=O)C1=C(O)/C(=C/c2ccc(CNC(=O)C(=O)Nc3ccc(C)cc3)o2)N=C1C,7.4,2.3,0,36.2,0
O=C(NC1C=CS(=O)(=O)C1)c1sc2ccccc2c1Cl (stereo unspecified),0,0,0,1.7,0
CCCOc1ccc(-c2nnn(CC(=O)Nc3cccc(C(=O)OC)c3)n2)cc1,0,0,0,38,0
Cc1cc(Br)c2c(c1)C(O)(N1CCCCC1C)C(=O)N2 (stereo unspecified),-,-,0,-,0
O=C(NC1CCCC1)C(c1ccc(F)cc1)N(Cc1ccccc1Cl)C(=O)CCl (stereo unspecified),-,-,0,-,0
O=C(Nc1nnc(C2CC2)o1)c1ccc(S(=O)(=O)N2CCCc3ccccc32)cc1,0,0,0,18,0
Cc1ccc(C2Nc3ccccc3C(=O)N2Cc2ccco2)cc1 (stereo unspecified),0,0,0,29.8,0
Cc1cc(C)n(-c2nc3ccccc3nc2N2CCC(C)CC2)n1,0,0,0,0,0
Nc1nonc1-c1nc2ccccc2n1CC(=O)NC1CCCC1,0,0,0,0,0
c1ccc(-c2nc(N3CCOCC3)c3ccccc3n2)nc1,0,0,3.3,25.7,0
CCOC(=O)c1ccccc1NC(=O)c1ccc(N(C)S(C)(=O)=O)cc1,0,0,0,26.8,0
Cc1cccc(-n2ccnc2SCC(=O)Nc2nccs2)c1C,0,0,0,0,0
Cc1ccc(S(=O)(=O)N2CCC(C(=O)NC3CCCCCC3)CC2)cc1,-,0,0,29.7,0
O=C(NCCCn1ccnc1)c1cc2nc(-c3ccc(Br)cc3)cc(C(F)(F)F)n2n1,0,0,0,4.2,0
CC(NCc1ccc(N(C)C)cc1)C1CC2CCC1C2 (stereo unspecified),0,0,-,0,0
N/N=C(\c1ccccc1)C12CN3CN(CN(C3)C1)C2,-,-,0,-,0
Cc1ccccc1Cc1c(C)nc2c(C(=O)NCc3ccc4c(c3)OCO4)cnn2c1C,0,0,0,29,0
COc1ccc(Cl)cc1NC(=O)C1CCCO1 (stereo unspecified),0,0,0,0,0
Cc1ccc(C2CC(c3cccc(Cl)c3)n3nc(N)nc3N2)cc1 (stereo unspecified),0,0,0,0,0
Cc1ccccc1NC(=O)Cn1nc(C(F)(F)F)cc1C1CC1,-,-,0,-,0
Cc1nc2ccc(-c3nc4ccccc4o3)cc2[nH]1,0,0,0,0,0
SMILES,Fibroblast inh,HUVEC inhibit,PTEN del growth,H69AR growth 86K,HCT116 bCat-KO
O=C(O)c1ccccc1C(=O)N1CCN(c2cccc(Cl)c2)CC1,0,0,0,0,0
Cc1ccc(Cn2ccc(NC(=O)CCSc3nc(-c4ccco4)cc(C(F)(F)F)n3)n2)cc1,0,0,0,14,0
CCCN(CCC)CCNC(=O)C1CCN(Cc2nc(-c3ccc(Cl)cc3)oc2C)CC1,36,9.9,2.2,0,2.2
CCN(c1cccc(C)c1)S(=O)(=O)c1ccc2c(c1)CCN2C(C)=O,0,0,0,29,0
Cc1nn(C(=O)c2cccs2)c(C)c1CN1C(=O)c2ccccc2C1=O,0,0,0,21,0
O=C(CCN1CCc2ccccc2C(c2ccccc2)C1)c1ccc2c(c1)OCCO2 (stereo unspecified),0,0,0,1.6,0
COc1ccccc1Nc1nnc(SCC(=O)NC(=O)Nc2ccc3c(c2)OCCO3)s1,-,-,0,-,0

# From PubChem BioAssay
